Reference: ChEMBL document CHEMBL1157593, “Structure-based design, synthesis, and biological studies of new anticancer norindenoisoquinoline topoisomerase I inhibitors” (2010)
Active and inactive are the calls of the source. The calls are words filed in the database; no cut-off is given here.

Legend:
HOP-62 = test: Antiproliferative activity against human HOP62 cells; assay type: functional
SN12C = test: Antiproliferative activity against human SN12C cells; assay type: functional
SF-539 = test: Antiproliferative activity against human SF539 cells; assay type: functional
UACC-62 = test: Antiproliferative activity against human UACC62 cells; assay type: functional
HCT-116 = test: Antiproliferative activity against human HCT116 cells; assay type: functional
DU-145 = test: Antiproliferative activity against human DU145 cells; assay type: functional
MDA-MB-435 = test: Antiproliferative activity against human MDA-MB-435 cells; assay type: functional
OVCAR-3 = test: Antiproliferative activity against human OVCAR-3 cells; assay type: functional
[1] = biological target: T1, DNA topoisomerase 1 (Homo sapiens) (UniProt P11387); test: Inhibition of human recombinant topoisomerase-1-mediated 117bp DNA oligonucleotide cleavage at 10 uM by PAGE
T1 sequence (whole entry): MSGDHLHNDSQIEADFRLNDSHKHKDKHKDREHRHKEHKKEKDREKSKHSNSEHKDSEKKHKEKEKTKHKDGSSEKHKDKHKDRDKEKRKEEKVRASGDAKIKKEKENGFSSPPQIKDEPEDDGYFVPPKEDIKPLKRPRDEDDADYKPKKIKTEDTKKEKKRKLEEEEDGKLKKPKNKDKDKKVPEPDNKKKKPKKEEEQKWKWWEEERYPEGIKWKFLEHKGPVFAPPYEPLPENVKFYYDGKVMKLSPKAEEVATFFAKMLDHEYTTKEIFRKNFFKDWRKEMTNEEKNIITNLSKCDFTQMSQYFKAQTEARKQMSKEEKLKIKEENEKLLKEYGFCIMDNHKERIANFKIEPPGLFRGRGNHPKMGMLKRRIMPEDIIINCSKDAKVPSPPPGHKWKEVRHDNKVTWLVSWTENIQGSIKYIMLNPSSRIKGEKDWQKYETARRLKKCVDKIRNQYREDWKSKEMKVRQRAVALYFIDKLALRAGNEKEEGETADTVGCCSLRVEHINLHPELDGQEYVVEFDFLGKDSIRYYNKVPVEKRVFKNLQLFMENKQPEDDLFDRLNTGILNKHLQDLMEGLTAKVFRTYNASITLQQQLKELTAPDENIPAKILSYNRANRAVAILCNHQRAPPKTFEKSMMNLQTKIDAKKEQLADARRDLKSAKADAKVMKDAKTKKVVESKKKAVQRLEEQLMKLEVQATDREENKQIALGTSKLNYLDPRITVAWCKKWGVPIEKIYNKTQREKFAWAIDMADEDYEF
Method in brief: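 About 2 nM of it is incubated with recombinant Top1 in 10 mM Tris-HCl pH 7.5, 50 mM KCl, 5 mM MgCl2, 0.1 mM EDTA and 15 μg/mL BSA, with compound, for 20 min at 25 °C. Reactions are stopped with 0.5% SDS, run on 20% denaturing PAGE, and cleavage is scored semiquantitatively (0 to ++++) against 1 μM CPT.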

COLO 205 = test: Antiproliferative activity against human COLO205 cells; assay type: functional
ACHN = test: Antiproliferative activity against human ACHN cells; assay type: functional
HCC 2998 = test: Antiproliferative activity against human HCC2998 cells; assay type: functional
MOLT-4 = test: Antiproliferative activity against human MOLT4 cells; assay type: functional
RPMI-8226 = test: Antiproliferative activity against human RPMI8226 cells; assay type: functional
SF-295 = test: Antiproliferative activity against human SF295 cells; assay type: functional
NCI-H460 = test: Antiproliferative activity against human NCI-H460 cells; assay type: functional
SR = test: Antiproliferative activity against human SR cells; assay type: functional
U-251 = test: Antiproliferative activity against human U251 cells; assay type: functional
CCRF-CEM = test: Antiproliferative activity against human CCRF-CEM cells; assay type: functional
MCF7 = test: Antiproliferative activity against human MCF7 cells; assay type: functional
CAKI-1 = test: Antiproliferative activity against human Caki1 cells; assay type: functional
IGROV-1 = test: Antiproliferative activity against human IGROV1 cells; assay type: functional

Row | SMILES | GI50 (HCT-116) [nM] | GI50 (DU-145) [nM] | GI50 (MDA-MB-435) [nM] | GI50 (OVCAR-3) [nM] | inhibition [1] | GI50 (HOP-62) [nM] | GI50 (SN12C) [nM] | GI50 (SF-539) [nM] | GI50 (UACC-62) [nM] | also measured
1 | CC[C@@]1(O)C(=O)OCc2c1cc1n(c2=O)Cc2cc3ccccc3nc2-1 [CAMPTOTHECIN] | 30 | 10 | 40 |  |  | 10 | 20 | 10 | 10 | 
2 | COc1cc2cnc3c(c2cc1OC)Cc1c-3cc2c(c1CN(C)C)OCO2 | 1500 | 1600 | 16000 | 1400 | Active | 6700 | 13000 | 14000 | 12000 | 
3 | COc1cc2c3c(n(C)c(=O)c2cc1OC)-c1cc2c(cc1C3=O)OCO2 | 35000 | 37000 | 96000 |  | Active | 1300 | 68000 | 41000 | 4200 | 
4 | COc1cc2cnc3c(c2cc1OC)Cc1cc2c(cc1-3)OCO2 | > 100000 | 28 | < 10 |  | Active | 72 | > 100000 | < 10 | < 10 | 
5 | COc1cc2cnc3c(c2cc1OC)Cc1c-3cc2c(c1CN1CCN(C)CC1)OCO2 |  |  |  |  | Active |  |  |  |  | 
6 | COc1cc2cnc3c(c2cc1OC)Cc1c-3cc2c(c1CN(C)CCN(C)C)OCO2 | 1900 | 3400 |  | 7400 | Active | 1500 | > 100000 | 11000 | 730 | 

Further lines, with some results ahead:

Row | GI50 (HCT-116) [nM] | GI50 (DU-145) [nM] | GI50 (MDA-MB-435) [nM] | GI50 (OVCAR-3) [nM] | inhibition [1] | SMILES | GI50 (HOP-62) [nM] | GI50 (SN12C) [nM] | GI50 (SF-539) [nM] | GI50 (UACC-62) [nM] | also measured
7 | 1400 | 1900 |  | 1700 |  | COc1cc2cnc3c(c2cc1OC)Cc1c-3cc2c(c1CN1CCOCC1)OCO2 | 2100 | 2300 | 1800 | 100000 | 
8 | 160 | 260 |  | 210 | Active | COc1cc2cnc3c(c2cc1OC)Cc1c-3cc2c(c1Cn1ccnc1)OCO2 | 350 | 600 | 280 | 210 | GI50 (COLO 205): 510 nM; GI50 (ACHN): 280 nM; GI50 (HCC 2998): 1100 nM; GI50 (MOLT-4): 60 nM; GI50 (RPMI-8226): 41 nM; GI50 (SF-295): 150 nM; GI50 (NCI-H460): 130 nM; GI50 (SR): 12 nM; GI50 (U-251): 160 nM; GI50 (CCRF-CEM): 37 nM; GI50 (MCF7): 90 nM; GI50 (CAKI-1): 290 nM; GI50 (IGROV-1): 120 nM
9 | 640 | 730 | 2500 | 730 | Active | COc1cc2cnc3c(c2cc1OC)Cc1c-3cc2c(c1CN1CCCC1)OCO2 | 1200 | 4400 | 1900 | 6700 | 
10 | 890 | > 100000 | > 100000 | 5800 | Active | COc1cc2cnc3c(c2cc1OC)Cc1c-3cc2c(c1C)OCO2 | 7300 | > 100000 | 4600 | 700 | 
